Source: publication PMC10586715 (ACS chemical biology, 2023)
Peptide text beside a SMILES is read from it. * marks the point of attachment. Cbz = O=C(OCc1ccccc1)*

Legend:
sEH [1] = molecular target: T1, sEH (Homo sapiens, UniProt P34913); assay: sEH degradation in HepG2 cells by immunoblot; type: cell-based; conditions: for effect of co-treatment on sEH degradation induced by 1a: co-treatment with 1a, immunoblot
T1 sequence (P34913 1-555): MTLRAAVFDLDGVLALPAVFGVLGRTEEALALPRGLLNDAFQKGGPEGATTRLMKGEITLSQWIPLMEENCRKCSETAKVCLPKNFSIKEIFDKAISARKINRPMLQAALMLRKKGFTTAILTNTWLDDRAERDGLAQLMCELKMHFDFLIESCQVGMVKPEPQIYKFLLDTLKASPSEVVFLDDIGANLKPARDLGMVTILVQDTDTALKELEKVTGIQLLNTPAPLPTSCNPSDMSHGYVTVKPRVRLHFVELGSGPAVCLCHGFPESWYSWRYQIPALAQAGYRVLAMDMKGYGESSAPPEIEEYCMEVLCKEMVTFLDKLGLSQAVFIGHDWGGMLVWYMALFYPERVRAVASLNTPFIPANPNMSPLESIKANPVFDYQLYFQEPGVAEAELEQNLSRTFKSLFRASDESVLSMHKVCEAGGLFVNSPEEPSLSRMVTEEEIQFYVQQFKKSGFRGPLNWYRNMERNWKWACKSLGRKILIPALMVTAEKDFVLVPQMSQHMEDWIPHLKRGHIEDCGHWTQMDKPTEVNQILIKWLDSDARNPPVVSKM

sEH [2] = molecular target: T1, sEH; assay: Immunofluorescence colocalization of sEH with compartment markers; type: cell-based; conditions: co-treatment with 1a
Outline: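 Fixed in 4% paraformaldehyde for 20 min, permeabilised with 0.02% Triton X-100, blocked 1 h at room temperature in 5% goat serum with 1% BSA. Mouse anti-sEH plus rabbit anti-LAMP2 at 4 °C overnight; Alexa Fluor 647/488 secondaries (1:500) for 1 h; DAPI 10 min. Imaged at 20x by high-content imaging, automated analysis. Colocalisation area normalised to cell count.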

sEH [3] = molecular target: T1, sEH; assay: sEH level in CRBN-knockout HEK293T cells; type: cell-based
Outline: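 CRBN knockout HEK293T cells were maintained in high-glucose (4.5 g/L) DMEM with 10% fetal bovine serum, 100 units/mL penicillin and streptomycin.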

EPHX2 = assay: sEH transcription by qRT-PCR; type: cell-based, human
sEH [4] = molecular target: T1, sEH; assay: Residual sEH hydrolase activity of treated HepG2 cells; type: cell-based; conditions: HepG2, 1 μM, 24 h

Row | Molecule | effect of co-treatment on sEH degradation induced by 1a (sEH [1]) | further results
1 | CC(C)C[C@H](NC(=O)[C@H](Cc1ccccc1)NC(=O)c1cnccn1)B(O)O [BTZ, bortezomib] | slightly reversed the sEH degradation induced by 1a but higher concentrations failed to block | effect of co-treatment on sEH degradation induced by 1e and 2a (sEH [1]; co-treatment with 1e or 2a): failed to block the degradation
2 | CO/C1=C\C(C)=C\[C@@H](C)[C@@H](O)[C@@H](C)C/C(C)=C/C=C/[C@H](OC)[C@@H]([C@@H](C)[C@@H](O)[C@H](C)[C@@]2(O)C[C@@H](O)[C@H](C)[C@@H](C(C)C)O2)OC1=O [BafA1, bafilomycin A1] | blocked the degradation | effect of co-treatment on 1a-promoted sEH colocalization with LAMP2 (sEH [2]): reversed this trend
3 | CC(C)C[C@@H](C=O)NC(=O)[C@H](CC(C)C)NC(=O)[C@H](CC(C)C)NC(=O)OCc1ccccc1 [MG132] (Cbz-Leu-Leu-Leu-aldehyde) | failed to block the degradation induced by PROTAC 1a and instead promoted sEH degradation | effect on sEH level in CRBN-knockout cells (sEH [3]): neither 1a nor MG132 affect sEH level; effect on transcription of sEH (EPHX2): did not affect
4 | NS(=O)(=O)OC[C@@H]1C[C@@H](n2ccc3c(N[C@H]4CCc5ccccc54)ncnc32)C[C@@H]1O [MLN4924] | blocked the sEH degradation | 
5 | N#Cc1ccc(COC[C@H]2O[C@@H](n3c(NCc4ccc(Cl)c(Cl)c4)nc4c(N)ncnc43)[C@H](O)[C@@H]2O)cc1 [VER155008] | failed to rescue the sEH degradation | 
6 | trans-4-[4-(3-trifluoromethoxyphenyl-1-ureido)-cyclohexyloxy]-benzoic acid [Compound 1] | counteract the degradation effect | sEH hydrolase activity after treatment (sEH [4]): only slight inhibition
